Consider 31 compounds from ChEMBL document CHEMBL5107954, “Potency and metabolic stability: a molecular hybrid case in the design of novel PF74-like small molecules targeting HIV-1 capsid protein” (RSC Med Chem, 2021).

The test system of data set [1] is Human immunodeficiency virus 1. In words: Binding affinity to HIV-1 capsid protein 121 expressed in Escherichia coli BL21 (DE3) cells assessed as change in melting temperature at 20 uM measured every 10 sec by RT-PCR based thermal shift assay. The gist of the method:
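Crosslinked hexameric CA A14C/E45C/W184A/M185A (CA121), purified protein at 7.5 μM in 50 mM sodium phosphate pH 8.0 with 1× Sypro Orange; compound 20 μM or DMSO control, 1% DMSO final. Heated 25 to 95 °C at 0.2 °C per 10 s in a real-time PCR instrument; fluorescence Ex 475–500, Em 520–590 nm. ΔTm is the hexamer melting point with compound minus DMSO control.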

The nature of data set [2]: Antiviral activity against wild type HIV1 NL4-3 infected in human TZM cells expressing GFP assessed as inhibition of viral LTR-activated GFP expression preincubated with compound for 24 hrs followed by viral infection and measured after 48 hrs. The data set is classed as functional, cell-based. As to conditions: Human immunodeficiency virus 1, NL4-3, TZM. Put shortly: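 TZM-GFP cells at 1 × 10^4 cells/well were treated with increasing compound concentrations, then infected 24 h later with HIV-1 NL4-3 at MOI 0.1. After 48 h, GFP-positive cells were counted by imaging and compared with DMSO controls. EC50 came from a log(inhibitor) vs. normalized response, variable-slope fit. Run in duplicate, ≥2 independent experiments, mean ± SD.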

Data set [3] in a line: Cytotoxicity against human TZM cells expressing GFP assessed as inhibition of cell growth incubated for 72 hrs by XTT assay. The data set is classed as toxicity, cell-based. Put shortly:
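TZM-GFP cells at 1 × 10^4 cells/well were exposed continuously to increasing compound concentrations for 72 h. Viable cells were read by XTT. CC50 came from a log(inhibitor) vs. normalized response, variable-slope curve fit. Run in duplicate, ≥2 independent experiments, mean ± SD.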
(In general: Tetrazolium dyes change colour on reduction, which living cells bring about.)

A short description of data set [4]: Metabolic stability in mouse liver microsomes assessed as half-life at 1 uM measured upto 15 mins in the presence of NADPH as co-factor by LC-MS/MS analysis. The format is ADME, Microsome. Background: Liver microsomes are a subcellular fraction often used to study metabolism.
Data set [5] can be described thus: Metabolic stability in human liver microsomes assessed as half-life at 1 uM measured upto 15 mins in the presence of NADPH as co-factor by LC-MS/MS analysis. The data set is classed as ADME, Microsome.

Consider `CN(C(=O)[C@H](Cc1ccccc1)NC(=O)CN1CCN(C(=O)c2cccc(Cl)n2)CC1=O)c1ccc(Cl)cc1`, for which the ΔTm in data set [1] stood at 1.1 °C. The half-maximal effective concentration (EC50) in data set [2] amounted to 7.7 µM. Also, the cytotoxic concentration (CC50) at 72 h in data set [3] was above 50 µM. In addition, the half-life at 1 µM is 1 min in data set [4] and 3.6 min in data set [5].
Regarding `CN(C(=O)[C@H](Cc1ccccc1)NC(=O)Cn1ccc(C(F)(F)F)c(Oc2cc(Cl)cc(C(=O)O)c2)c1=O)c1ccc(Cl)cc1`, in data set [1], the ΔTm worked out at 1.9 °C. Moreover, the EC50 in data set [2] is above 20 µM. Moreover, the half-maximal cytotoxic concentration (CC50) at 72 h in data set [3] was above 50 µM.
For the compound `CN(C(=O)[C@H](Cc1ccccc1)NC(=O)CN1CCN(C(=O)c2cn[nH]c2)CC1=O)c1ccc(Cl)cc1`, the ΔTm in data set [1] turned out to be 1.3 °C. The EC50 in data set [2] is above 20 µM. The CC50 at 72 h in data set [3] was above 50 µM.
Consider `CN(C(=O)[C@H](Cc1ccccc1)NC(=O)CN1CCN(C(=O)c2ccccc2Br)CC1)c1ccc(Cl)cc1`, for which the ΔTm in data set [1] turned out to be 0.7 °C. In addition, in data set [2], the half-maximal effective concentration (EC50) is 20 µM. Moreover, the CC50 at 72 h in data set [3] was above 50 µM.
In the case of `CN(C(=O)[C@H](Cc1ccccc1)NC(=O)CN1CCN(C(=O)c2ccc([N+](=O)[O-])cc2)CC1=O)c1ccc(Cl)cc1`, in data set [1], the ΔTm came out at 1.5 °C. Besides, the 50% effective concentration (EC50) in data set [2] was above 20 µM. Further, in data set [3], the 50% cytotoxic concentration (CC50) at 72 h is above 50 µM.
Turning to `CN(C(=O)[C@H](Cc1ccccc1)NC(=O)CN1CCNCC1=O)c1ccc(Cl)cc1`, the ΔTm in data set [1] turned out to be 0.1 °C. Moreover, in data set [2], the EC50 was above 20 µM. Also, the CC50 at 72 h in data set [3] was above 50 µM.
In the case of `CN(C(=O)[C@H](Cc1ccccc1)NC(=O)COn1nnc2cccnc21)c1ccc(Cl)cc1`, the shift in melting temperature (ΔTm) in data set [1] is 1 °C. The half-maximal effective concentration (EC50) in data set [2] is 5.2 µM. The 50% cytotoxic concentration (CC50) at 72 h in data set [3] is above 50 µM. Besides, the half-life at 1 µM in data set [4] was found to be 0.5 min; in data set [5], 0.8 min.
Consider `CN(C(=O)[C@H](Cc1ccccc1)NC(=O)CN1CCN(C(=O)c2ccccc2N)CC1=O)c1ccc(Cl)cc1`, for which, in data set [1], the shift in melting temperature (ΔTm) was determined as 0.7 °C. Also, the EC50 in data set [2] came to 4.5 µM. Further, the CC50 at 72 h in data set [3] is above 50 µM. The half-life at 1 µM in data set [4] was 1.3 min; in data set [5], 4.4 min.
Regarding `CN(C(=O)[C@H](Cc1ccccc1)NC(=O)CN1CCN(C(=O)c2ccc(O)cc2)CC1=O)c1ccc(Cl)cc1`, the thermal shift (ΔTm) in data set [1] is 0.7 °C. In data set [2], the EC50 was above 20 µM. The CC50 at 72 h in data set [3] is above 50 µM.
As to `CN(C(=O)[C@H](Cc1ccccc1)NC(=O)CN1CCN(C(=O)c2ccccc2O)CC1=O)c1ccc(Cl)cc1`, the ΔTm in data set [1] was 0.8 °C. Moreover, the EC50 in data set [2] was above 20 µM. In data set [3], the CC50 at 72 h is above 50 µM.
As to `CN(C(=O)[C@H](Cc1ccccc1)NC(=O)CN1CCN(C(=O)c2ccc(S(=O)(=O)F)cc2)CC1=O)c1ccc(Cl)cc1`, the ΔTm in data set [1] came out at 0.8 °C. Moreover, in data set [2], the half-maximal effective concentration (EC50) was above 20 µM. Further, the CC50 at 72 h in data set [3] is above 50 µM.
Take `CN(C(=O)[C@H](Cc1ccccc1)NC(=O)CN1CCN(C(=O)c2cccnc2)CC1=O)c1ccc(Cl)cc1`: in data set [1], the ΔTm is 0.7 °C. Moreover, the EC50 in data set [2] amounted to 12.5 µM. Also, the half-maximal cytotoxic concentration (CC50) at 72 h in data set [3] is above 50 µM.
Taken in the same sequence, the figures for `CN(C(=O)[C@H](Cc1ccccc1)NC(=O)CN1CCN(C(=O)c2ccc(F)cc2)CC1=O)c1ccc(Cl)cc1` were 1.3 °C, 11.5 µM and above 50 µM.
Taken in the same sequence, the figures for `CN(C(=O)[C@H](Cc1ccccc1)NC(=O)CN1CCN(C(=O)c2cccc(N)c2)CC1=O)c1ccc(Cl)cc1` were 0.3 °C, above 20 µM and above 50 µM.
On to `CN(C(=O)[C@H](Cc1ccccc1)NC(=O)CN1CCN(C(=O)c2cccc(F)c2)CC1=O)c1ccc(Cl)cc1`, for which the thermal shift (ΔTm) in data set [1] was 1.7 °C. Moreover, the 50% effective concentration (EC50) in data set [2] is 13.3 µM. Further, the 50% cytotoxic concentration (CC50) at 72 h in data set [3] is above 50 µM.
As to `CN(C(=O)[C@H](Cc1ccccc1)NC(=O)CN1CCN(C(=O)c2ccc(C#N)cc2)CC1=O)c1ccc(Cl)cc1`, in data set [1], the thermal shift (ΔTm) worked out at 1.7 °C. Further, in data set [2], the concentration for a half-maximal effect (EC50) was determined as 11 µM. In addition, the CC50 at 72 h in data set [3] is above 50 µM.
As to `CN(C(=O)[C@H](Cc1ccccc1)NC(=O)CN1CCN(C(=O)c2c[nH]c3ccccc23)CC1=O)c1ccc(Cl)cc1`, the thermal shift (ΔTm) in data set [1] is 0.3 °C. In data set [2], the half-maximal effective concentration (EC50) is above 20 µM. Besides, the CC50 at 72 h in data set [3] was above 50 µM.
Turning to `CN(C(=O)[C@H](Cc1ccccc1)NC(=O)CN1CCN(C(=O)c2ccccc2)CC1=O)c1ccc(Cl)cc1`, the thermal shift (ΔTm) in data set [1] is 0.7 °C. Moreover, the EC50 in data set [2] was above 20 µM. Besides, the CC50 at 72 h in data set [3] was above 50 µM.
`CN(C(=O)[C@H](Cc1ccccc1)NC(=O)CN1CCN(C(=O)c2cccc(S(=O)(=O)F)c2)CC1=O)c1ccc(Cl)cc1`: the thermal shift (ΔTm) in data set [1] is 1.1 °C. Further, the EC50 in data set [2] is above 20 µM. Besides, the CC50 at 72 h in data set [3] is above 50 µM.
In the case of `CN(C(=O)[C@H](Cc1ccccc1)NC(=O)CN1CCN(C(=O)c2cccc(Cl)c2)CC1=O)c1ccc(Cl)cc1`, the ΔTm in data set [1] was 1 °C. The concentration giving a half-maximal response (EC50) in data set [2] is 10.2 µM. Moreover, the CC50 at 72 h in data set [3] was above 50 µM.
With `CN(C(=O)[C@H](Cc1ccccc1)NC(=O)CN1CCN(C(=O)c2ccc(N)cc2)CC1=O)c1ccc(Cl)cc1`, the ΔTm in data set [1] came to 0.5 °C. Moreover, the half-maximal effective concentration (EC50) in data set [2] is above 20 µM. In data set [3], the CC50 at 72 h is above 50 µM.
For `CN(C(=O)[C@H](Cc1ccccc1)NC(=O)CN1CCN(C(=O)c2cccc(O)c2)CC1=O)c1ccc(Cl)cc1`, in data set [1], the thermal shift (ΔTm) came out at 0.8 °C. For the same compound, the half-maximal effective concentration (EC50) in data set [2] was above 20 µM. Also, in data set [3], the cytotoxic concentration (CC50) at 72 h was above 50 µM.
As to `CN(C(=O)[C@H](Cc1ccccc1)NC(=O)CN1CCN(C(=O)c2ccc(Br)cc2)CC1=O)c1ccc(Cl)cc1`, in data set [1], the thermal shift (ΔTm) turned out to be 0.8 °C. Further, the EC50 in data set [2] was 10.2 µM. For the same compound, the half-maximal cytotoxic concentration (CC50) at 72 h in data set [3] was above 50 µM.
With `CN(C(=O)[C@H](Cc1ccccc1)NC(=O)CN1CCN(C(=O)c2ccccn2)CC1=O)c1ccc(Cl)cc1`, the ΔTm in data set [1] was 0.8 °C. Also, the half-maximal effective concentration (EC50) in data set [2] was 12.7 µM. In addition, the CC50 at 72 h in data set [3] is above 50 µM.
Take `CN(C(=O)[C@H](Cc1ccccc1)NC(=O)CN1CCN(C(=O)c2cccc(C(F)(F)F)c2)CC1=O)c1ccc(Cl)cc1`: the shift in melting temperature (ΔTm) in data set [1] was determined as 0.3 °C. Moreover, the concentration for a half-maximal effect (EC50) in data set [2] was above 20 µM. For the same compound, the 50% cytotoxic concentration (CC50) at 72 h in data set [3] was above 50 µM.
Regarding `CN(C(=O)[C@H](Cc1ccccc1)NC(=O)CN1CCN(C(=O)c2cccc(C#N)c2)CC1=O)c1ccc(Cl)cc1`, the shift in melting temperature (ΔTm) in data set [1] amounted to 1.5 °C. Also, the EC50 in data set [2] was determined as 12.9 µM. The cytotoxic concentration (CC50) at 72 h in data set [3] was above 50 µM.
Turning to `CN(C(=O)[C@H](Cc1ccccc1)NC(=O)CN1CCN(C(=O)c2ccccc2C(F)(F)F)CC1=O)c1ccc(Cl)cc1`, in data set [1], the shift in melting temperature (ΔTm) amounted to 1.4 °C. Besides, the EC50 in data set [2] came to 7.2 µM. Also, the 50% cytotoxic concentration (CC50) at 72 h in data set [3] was above 50 µM.
For `CN(C(=O)[C@H](Cc1ccccc1)NC(=O)CN1CCN(C(=O)c2ccccc2C#N)CC1=O)c1ccc(Cl)cc1`, the ΔTm in data set [1] came out at 2.1 °C. Besides, in data set [2], the half-maximal effective concentration (EC50) turned out to be 7.5 µM. Also, in data set [3], the CC50 at 72 h is above 50 µM.
In the case of `Cc1[nH]c2ccccc2c1CC(=O)N[C@@H](Cc1ccccc1)C(=O)N(C)c1ccccc1`, the ΔTm in data set [1] was 6.9 °C. Also, the cytotoxic concentration (CC50) at 72 h in data set [3] is above 50 µM.
With `CN(C(=O)[C@H](Cc1ccccc1)NC(=O)CN1CCN(C(=O)c2ccc(C(F)(F)F)cc2)CC1=O)c1ccc(Cl)cc1`, the thermal shift (ΔTm) in data set [1] stood at 0.5 °C. Further, in data set [2], the EC50 is above 20 µM. Moreover, the CC50 at 72 h in data set [3] is above 50 µM.
With `CN(C(=O)[C@H](Cc1ccccc1)NC(=O)CN1CCN(C(=O)c2ccncc2)CC1=O)c1ccc(Cl)cc1`, the ΔTm in data set [1] turned out to be 0.7 °C. Also, the concentration for a half-maximal effect (EC50) in data set [2] came out at 15.6 µM. Further, the CC50 at 72 h in data set [3] was above 50 µM.

A word on the ΔTm: it is the change in melting temperature against a reference sample. For orientation: EC50 means the concentration needed to bring the measured effect to its halfway point. The term CC50 denotes the concentration at which the toxic effect on the cells reaches its halfway point. Broadly, the half-life is the time in which the quantity being followed falls by half.
